Data taken from ChEMBL document CHEMBL4715736, “Identification of anticancer agents based on the thieno[2,3-b]pyridine and 1H-pyrazole molecular scaffolds” (2016).

Legend:
Assay type in all cases: functional
[1] = test system: SK-OV-3; assay: Growth inhibition of human SK-OV-3 cells assessed as cell growth at 0.1 uM incubated for 48 hrs by sulforhodamine B assay relative to control; conditions: read-out: Activity
[2] = test system: SF-295; assay: Growth inhibition of human SF-295 cells assessed as cell growth at 1 uM incubated for 48 hrs by sulforhodamine B assay relative to control; conditions: read-out: Activity
[3] = test system: SK-MEL-28; assay: Growth inhibition of human SK-MEL-28 cells assessed as cell growth at 0.1 uM incubated for 48 hrs by sulforhodamine B assay relative to control; conditions: read-out: Activity
[4] = test system: SNB-75; assay: Growth inhibition of human SNB-75 cells assessed as cell growth at 0.01 uM incubated for 48 hrs by sulforhodamine B assay relative to control; conditions: read-out: Activity
[5] = test system: RPMI-8226; assay: Growth inhibition of human RPMI-8226 cells assessed as cell growth at 1 uM incubated for 48 hrs by sulforhodamine B assay relative to control; conditions: read-out: Activity
[6] = test system: COLO 205; assay: Growth inhibition of human COLO 205 cells assessed as cell growth at 1 uM incubated for 48 hrs by sulforhodamine B assay relative to control; conditions: read-out: Activity
Outline: (§1)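 NCI Developmental Therapeutics Program NCI60 panel. Compounds that were active in the 10 µM one-dose screen went on to dose–response testing. Growth at each concentration is expressed relative to untreated control (100%). GI50 (concentration giving 50% of maximal inhibition of proliferation) and TGI (concentration giving total growth inhibition) were derived from the curves.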

[7] = test system: U-251; assay: Growth inhibition of human U-251 cells assessed as cell growth at 1 uM incubated for 48 hrs by sulforhodamine B assay relative to control; conditions: read-out: Activity
[8] = test system: SN12C; assay: Growth inhibition of human SN12C cells assessed as cell growth at 0.01 uM incubated for 48 hrs by sulforhodamine B assay relative to control; conditions: read-out: Activity
[9] = test system: SF-539; assay: Growth inhibition of human SF-539 cells incubated for 48 hrs by sulforhodamine B assay; conditions: for CC50: read-out: LC50 (the source's name)
Outline: (§2)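 NCI DTP 60-line human tumour panel. Dose-response curves were run only for ligands active in the initial 10 µM screen. GI50 (concentration giving 50% of maximal inhibition of proliferation) and TGI (concentration giving total growth inhibition) were derived from these curves.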

[10] = test system: UO-31; assay: Growth inhibition of human UO-31 cells assessed as cell growth at 0.1 uM incubated for 48 hrs by sulforhodamine B assay relative to control; conditions: read-out: Activity
[11] = test system: NCI-H322M; assay: Growth inhibition of human NCI-H322M cells incubated for 48 hrs by sulforhodamine B assay; conditions: for CC50: read-out: LC50 (the source's name)
Outline: (§3)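 NCI60 panel at the NCI Developmental Therapeutics Program. Only compounds active in the 10 µM screen went to dose-response testing. GI50, the concentration giving 50% of maximal inhibition of proliferation, and TGI, the concentration giving total growth inhibition, were derived from the dose-response curves.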

[12] = test system: NCI-H522; assay: Growth inhibition of human NCI-H522 cells assessed as cell growth at 0.01 uM incubated for 48 hrs by sulforhodamine B assay relative to control; conditions: read-out: Activity
[13] = test system: HOP-62; assay: Growth inhibition of human HOP-62 cells incubated for 48 hrs by sulforhodamine B assay; outline: as §3
[14] = test system: LOX IMVI; assay: Growth inhibition of human LOX IMVI cells assessed as cell growth at 1 uM incubated for 48 hrs by sulforhodamine B assay relative to control; conditions: read-out: Activity
[15] = test system: A549; assay: Growth inhibition of human A549/ATCC cells assessed as cell growth at 1 uM incubated for 48 hrs by sulforhodamine B assay relative to control; conditions: read-out: Activity; outline: as §1
[16] = test system: M14; assay: Growth inhibition of human M14 cells assessed as cell growth at 0.01 uM incubated for 48 hrs by sulforhodamine B assay relative to control; conditions: read-out: Activity
[17] = test system: NCI-H522; assay: Growth inhibition of human NCI-H522 cells assessed as cell growth at 0.1 uM incubated for 48 hrs by sulforhodamine B assay relative to control; conditions: read-out: Activity
[18] = test system: K562; assay: Growth inhibition of human K562 cells assessed as cell growth at 0.01 uM incubated for 48 hrs by sulforhodamine B assay relative to control; conditions: read-out: Activity
[19] = test system: Malme-3M; assay: Growth inhibition of human Malme-3M cells assessed as cell growth at 0.01 uM incubated for 48 hrs by sulforhodamine B assay relative to control; conditions: read-out: Activity
[20] = test system: SF-268; assay: Growth inhibition of human SF-268 cells incubated for 48 hrs by sulforhodamine B assay; outline: as §2
[21] = test system: RXF 393; assay: Growth inhibition of human RXF 393 cells assessed as cell growth at 100 uM incubated for 48 hrs by sulforhodamine B assay relative to control; conditions: read-out: Activity
[22] = test system: SR; assay: Growth inhibition of human SR cells assessed as cell growth at 1 uM incubated for 48 hrs by sulforhodamine B assay relative to control; conditions: read-out: Activity
[23] = test system: HT-29; assay: Growth inhibition of human HT-29 cells assessed as cell growth at 1 uM incubated for 48 hrs by sulforhodamine B assay relative to control; conditions: read-out: Activity
[24] = test system: OVCAR-5; assay: Growth inhibition of human OVCAR-5 cells incubated for 48 hrs by sulforhodamine B assay; conditions: for CC50: read-out: LC50 (the source's name); outline: as §2
[25] = test system: CCRF-CEM; assay: Growth inhibition of human CCRF-CEM cells assessed as cell growth at 100 uM incubated for 48 hrs by sulforhodamine B assay relative to control; conditions: read-out: Activity; outline: as §1
[26] = test system: HCC 2998; assay: Growth inhibition of human HCC 2998 cells assessed as cell growth at 0.01 uM incubated for 48 hrs by sulforhodamine B assay relative to control; conditions: read-out: Activity; outline: as §1
[27] = test system: HT-29; assay: Growth inhibition of human HT-29 cells assessed as cell growth at 0.01 uM incubated for 48 hrs by sulforhodamine B assay relative to control; conditions: read-out: Activity
[28] = test system: UO-31; assay: Growth inhibition of human UO-31 cells incubated for 48 hrs by sulforhodamine B assay; conditions: for CC50: read-out: LC50 (the source's name); outline: as §2
[29] = test system: UACC-62; assay: Growth inhibition of human UACC-62 cells assessed as cell growth at 1 uM incubated for 48 hrs by sulforhodamine B assay relative to control; conditions: read-out: Activity
[30] = test system: K562; assay: Growth inhibition of human K562 cells assessed as cell growth at 1 uM incubated for 48 hrs by sulforhodamine B assay relative to control; conditions: read-out: Activity
[31] = test system: DU-145; assay: Growth inhibition of human DU-145 cells incubated for 48 hrs by sulforhodamine B assay; conditions: for CC50: read-out: LC50 (the source's name); outline: as §1
[32] = test system: UACC-62; assay: Growth inhibition of human UACC-62 cells incubated for 48 hrs by sulforhodamine B assay; outline: as §2
[33] = test system: OVCAR-4; assay: Growth inhibition of human OVCAR-4 cells assessed as cell growth at 0.1 uM incubated for 48 hrs by sulforhodamine B assay relative to control; conditions: read-out: Activity
[34] = test system: NCI-H226; assay: Growth inhibition of human NCI-H226 cells assessed as cell growth at 0.1 uM incubated for 48 hrs by sulforhodamine B assay relative to control; conditions: read-out: Activity
[35] = test system: CCRF-CEM; assay: Growth inhibition of human CCRF-CEM cells assessed as cell growth at 0.01 uM incubated for 48 hrs by sulforhodamine B assay relative to control; conditions: read-out: Activity; outline: as §1

Compound: Nc1c(C(=O)Nc2ccccc2)sc2nc3c(cc12)CN(Cc1ccccc1)CC3
- growth at 0.1 µM [1]: 93%
- growth at 1 µM [2]: 90%
- growth at 0.1 µM [3]: 93%
- growth at 0.01 µM [4]: 91%
- growth at 1 µM [5]: 93%
- growth at 1 µM [6]: 93%
- growth at 1 µM [7]: 101%
- growth at 0.01 µM [8]: 94%
- GI50 [9]: 2.78 µM
- TGI [9]: > 100 µM
- CC50 [9]: > 100 µM
- growth at 0.1 µM [10]: 83%
- GI50 [11]: > 100 µM
- TGI [11]: > 100 µM
- CC50 [11]: > 100 µM
- growth at 0.01 µM [12]: 89%
- GI50 [13]: 4.11 µM
- LC50 [13]: > 100 µM
- TGI [13]: 33.3 µM
- growth at 1 µM [14]: 98%
- growth at 1 µM [15]: 88%
- growth at 0.01 µM [16]: 98%
- growth at 0.1 µM [17]: 87%
- growth at 0.01 µM [18]: 98%
- growth at 0.01 µM [19]: 87%
- GI50 [20]: 5.62 µM
- LC50 (concentration killing 50% of cells) [20]: > 100 µM
- TGI [20]: > 100 µM
- growth at 100 µM [21]: -5%
- growth at 1 µM [22]: 82%
- growth at 1 µM [23]: 101%
- GI50 [24]: > 100 µM
- TGI [24]: > 100 µM
- CC50 [24]: > 100 µM
- growth at 100 µM [25]: 36%
- growth at 0.01 µM [26]: 90%
- growth at 0.01 µM [27]: 104%
- GI50 [28]: 6.14 µM
- TGI [28]: > 100 µM
- CC50 [28]: > 100 µM
- growth at 1 µM [29]: 89%
- growth at 1 µM [30]: 88%
- GI50 [31]: 14.8 µM
- TGI [31]: > 100 µM
- CC50 [31]: > 100 µM
- GI50 [32]: 13.9 µM
- LC50 [32]: > 100 µM
- TGI [32]: > 100 µM
- growth at 0.1 µM [33]: 91%
- growth at 0.1 µM [34]: 96%
- growth at 0.01 µM [35]: 96%

Compound: COc1cccc(NC(=O)c2sc3nc4c(cc3c2N)CN(Cc2ccccc2)CC4)c1
- growth at 0.1 µM [1]: 100%
- growth at 1 µM [2]: 77%
- growth at 0.1 µM [3]: 99%
- growth at 0.01 µM [4]: 88%
- growth at 1 µM [5]: 84%
- growth at 1 µM [6]: 92%
- growth at 1 µM [7]: 72%
- growth at 0.01 µM [8]: 95%
- GI50 [9]: 1.99 µM
- TGI [9]: 6.56 µM
- CC50 [9]: 36.4 µM
- growth at 0.1 µM [10]: 92%
- GI50 [11]: 25.2 µM
- TGI [11]: > 100 µM
- CC50 [11]: > 100 µM
- growth at 0.01 µM [12]: 95%
- GI50 [13]: 1.83 µM
- LC50 [13]: 41.1 µM
- TGI [13]: 6.47 µM
- growth at 1 µM [14]: 86%
- growth at 1 µM [15]: 88%
- growth at 0.01 µM [16]: 96%
- growth at 0.1 µM [17]: 95%
- growth at 0.01 µM [18]: 106%
- growth at 0.01 µM [19]: 97%
- GI50 [20]: 3.66 µM
- LC50 (concentration killing 50% of cells) [20]: > 100 µM
- TGI [20]: 207 µM
- growth at 100 µM [21]: -49%
- growth at 1 µM [22]: 25%
- growth at 1 µM [23]: 96%
- GI50 [24]: 36.9 µM
- TGI [24]: > 100 µM
- CC50 [24]: > 100 µM
- growth at 100 µM [25]: 21%
- growth at 0.01 µM [26]: 97%
- growth at 0.01 µM [27]: 104%
- GI50 [28]: 3.27 µM
- TGI [28]: 32.3 µM
- CC50 [28]: > 100 µM
- growth at 1 µM [29]: 58%
- growth at 1 µM [30]: 31%
- GI50 [31]: 5.22 µM
- TGI [31]: 22.2 µM
- CC50 [31]: 76.3 µM
- GI50 [32]: 1.92 µM
- LC50 [32]: > 100 µM
- TGI [32]: 29.8 µM
- growth at 0.1 µM [33]: 93%
- growth at 0.1 µM [34]: 87%
- growth at 0.01 µM [35]: 99%
